Hits are enriched below; roughly 1.9% of the tested compounds scored in any of these assays.
MC4R barr agon = human MC4R agonism via beta-arrestin. U2OS MC4R beta-arrestin complementation, luminescence; percent of melanotan II response, DMSO zero. activation, % at 8.9 µM. actives 0.98% (n = 360,000). AID 540308;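 active = activation above a per-plate cutoff, the mean activation of sample wells on that plate plus 3 SD, cut at about 8% in these data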
TLR9-MyD88 block = TLR9-MyD88 interaction inhibition | inhibition, % at 4.98 µM | CHO BLA complementation TLR9-MyD88, CCF4 FRET ratio | AID 504734 | actives 0.21% (n = 340,000) | Q9NR96+Q99836;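 active = inhibition above the mean over all tested compounds plus 3 SD, cut at about 21% in these data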;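 note: 0% = DMSO only wells and 100% = clavulanate BLA inhibitor control wells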
NTR1 agonist = NTR1 (human) agonism. NTR1-U2OS beta-arrestin-GFP spot imaging, agonist mode. activation, % at 20 µM. actives 0.17% (n = 330,000);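 active = activation at or above 40% of the spot to cytoplasm intensity ratio, with at least 20 cells analyzed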;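 note: 0% = DMSO without peptide and 100% = 100 nM NTR1 peptide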
NOD2 RIPK2 PPI = blocks binding of human NOD2 to RIPK2; O43353; CHO BLA complementation NOD2-RIPK2, CCF4 ratio; inhibition, % at 4.98 µM; actives 0.38% (n = 360,000); AID 624267; in the data active = inhibition above about 21%;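 note: 0% = vehicle only and 100% = reference blocker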
MC4R antag cAMP = human MC4R antagonism in cAMP assay. actives 0.48% (n = 360,000). MC4R-expressing cells, MTII-stimulated cAMP, LANCE TR-FRET. inhibition, % at 6.5 µM. P32245;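 active = inhibition above its plate's cutoff, the mean of tested wells on that plate plus 3 SD, cut at about 29% in these data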;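 note: 0% = Melanotan II alone and 100% = Melanotan II plus saturating MCL0020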
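material = U2OS cells stably expressing human melanocortin 4 receptor (MC4R) | also added = Melanotan II challenge | dosing = single nominal compound dose of 6.5 µM | detection = TR-FRET with Eu-cAMP and labeled anti-cAMP, 671 nm | replication = singlicate | timing = compound 30 min, challenge 1 h, detection 1 h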
TLR4 MyD88 comp = blocks binding of human TLR4 to MyD88 | HeLa CL3-4 TLR4/MyD88 BLA complementation, FRET ratio | actives 0.18% (n = 200,000) | O00206+Q99836 | inhibition, % at 8.4 µM; in the data active = inhibition above about 25%;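 note: 0% = vehicle and 100% = reference inhibitor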
cAMP nonselect = counter-screen for MC4R antagonists: nonselective cAMP signaling inhibitors | inhibition, % at 6.5 µM | actives 26% (n = 1,600) | shares compounds with MC4R antag cAMP | parental U2OS, forskolin cAMP, LANCE TR-FRET;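 active = mean inhibition over triplicates above the low-control well mean plus 3 SD, set per campaign, cut at about 13% in these data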;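 note: signal is single emission at 671 nm which falls as cellular cAMP rises; 0% = forskolin-stimulated wells and 100% = buffer without forskolin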
MC4R antag conf = human MC4R cAMP antagonism confirmation; MC4R-expressing cells, MTII-stimulated cAMP, TR-FRET; inhibition, % at 6.5 µM; shares compounds with MC4R antag cAMP; actives 27% (n = 1,600); in the data active = inhibition above about 29%;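 note: 0% = agonist stimulated wells alone and 100% = agonist stimulated wells plus saturating reference antagonist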
An asterisk follows results filed as active; . = no result given.

SMILES | MC4R barr agon | TLR9-MyD88 block | NTR1 agonist | NOD2 RIPK2 PPI | MC4R antag cAMP | TLR4 MyD88 comp | cAMP nonselect | MC4R antag conf
Cc1ccc(-n2nc3c(=S)[nH]nc(C)c3c2C)cc1 | -2.3 | -14.2 | 1.6 | 1.2 | 146.5* | -9.7 | 89.5* | 147.3*
C=C(C)[C@@H]1C2=CC(C(=O)OC)=C(C[C@H](C(=C)C)[C@H]3O[C@H]3C3=C[C@H]1OC3=O)O2 | -0.2 | . | . | 17.7 | 36.4* | . | 13.6* | 44.9*
CCOC(=O)c1ccc2ncc(C(=O)OCC)c(NCCN3CCOCC3)c2c1 | -0.9 | 3.1 | 2.2 | 1.7 | 10.5 | . | . | .
COC(=O)c1sc(-c2cccs2)cc1NC(=O)/C=C/C(=O)O | -2.0 | . | 0.8 | -11.0 | 31.7* | . | 8.4 | 5.0
CCc1nnc(NS(=O)(=O)c2ccc(N/C=C\C(=O)c3cccc(OC)c3)cc2)s1 | -2.0 | -4.8 | -0.2 | -1.0 | 33.8* | 3.8 | 1.7 | 9.1
C#CCOCCOCCOCCNc1nc(N2CCN(C(=O)CCCCCCCCCCNC(=O)[C@H](CCCCN)n3cc(C)nn3)CC2)nc(N2CCN(C(=O)CCCCCCCCCCNC(=O)[C@@H]([C@H](C)O)n3cc(C)nn3)CC2)n1 | -1.3 | 0.1 | 4.5 | 6.8 | 8.3 | . | . | .
O=C(O)C(Cc1c[nH]c2ccccc12)NS(=O)(=O)c1cccc(Cl)c1Cl (stereo not drawn) | 1.2 | -9.1 | 0.4 | -6.5 | 28.8* | . | 1.8 | 1.5
Cc1cccc(C)c1NC(=O)CCCSc1nnc(N)s1 | 0.4 | 6.1 | -0.8 | -2.5 | 32.8* | 12.0 | -1.2 | -7.3
O=C(Nc1ccc2nsnc2c1)c1cccs1 | -1.0 | 1.9 | 1.0 | 8.0 | -14.6 | 0.0 | . | .
COc1ccc(NC(=O)COC(=O)C2CC(=O)N(c3ccc(C)cc3)C2)cc1 (stereo not drawn) | 1.5 | -14.3 | -0.7 | 3.4 | 41.5* | . | -1.5 | -3.3
CCOC(=O)c1cnc2ccc(C)cc2c1Nc1ccc(N2CCOCC2)cc1 | -0.3 | 5.2 | 9.8 | 7.7 | 30.5* | -3.9 | 2.6 | 37.8*
O=C(OCCC12CC3CC(CC(C3)C1)C2)c1ccc(NCc2cc(O)ccc2O)cc1 | 1.6 | -21.8 | . | -23.4 | -9.7 | . | . | .
O=C(CN1C(=O)C2CC=CCC2C1=O)N1CCN(c2ccc([N+](=O)[O-])cc2)CC1 (stereo not drawn) | 0.9 | -5.4 | -0.1 | -7.0 | 30.6* | . | -4.3 | -17.4
CCn1cnc2cc(NCc3ccc(OC)cc3)ccc21 | 0.2 | -0.1 | -0.4 | 3.6 | -3.6 | -10.7 | . | .
CCCC(C(=O)Nc1cc(S(=O)(=O)N2CCOCC2)ccc1OC)c1ccccc1 (stereo not drawn) | 1.2 | -3.2 | -0.6 | 1.6 | 10.2 | . | . | .
CC1CN(C(=O)COC(=O)c2ccc(C#N)cc2)CC(C)O1 (stereo not drawn) | 1.7 | -2.3 | -1.0 | -3.9 | -0.8 | . | . | .
COCC(C)n1c(C)cc(C(=O)COc2ccc(N(C)S(=O)(=O)c3ccc(NC(C)=O)cc3)cc2)c1C (stereo not drawn) | -0.1 | -1.7 | 1.9 | 6.7 | 10.3 | . | . | .
COc1ccc(NC(=O)COc2nsnc2N2CCCCC2)cc1 | 0.5 | 4.4 | -1.0 | -4.9 | 7.2 | 6.4 | . | .
O=C(Nc1ccc(Cl)cn1)C1CCN(c2ncnc3c2nc2n3CCCCC2)CC1 | -0.5 | -13.3 | 1.7 | 0.1 | 1.3 | . | . | .
Cc1cc(C)c(C)c(S(=O)(=O)N2CCCCC2C(=O)O)c1C (stereo not drawn) | -2.2 | -5.2 | 2.9 | 2.0 | 7.4 | -12.6 | . | .
Cc1cccc(N2CC(C(=O)Nc3ccc(S(=O)(=O)N4CCOCC4)cc3)CC2=O)c1 (stereo not drawn) | 1.8 | 5.9 | -0.5 | -3.3 | 30.4* | 7.3 | 1.4 | 5.2
O=C(Nc1nc(=O)n(C(=O)C2CC2)s1)c1ccccc1 | 0.8 | -5.4 | -0.7 | -9.2 | 30.5* | 16.0 | 0.6 | -1.9
CC(=O)c1cn(CC(=O)NCc2ccc3c(c2)OCO3)c2ccccc12 | -1.8 | -5.9 | 2.5 | -12.1 | 31.4* | 2.2 | 1.6 | 1.9
Cc1ccc(NC(=O)/C=C/c2ccc(S(=O)(=O)N3CCOCC3)cc2)cc1S(=O)(=O)N(C)C | 0.0 | 1.1 | . | 1.0 | 13.8 | . | . | .
Cc1ccc(C(=S)N2CCCCCC2)cc1 | -1.0 | -0.5 | -0.2 | 5.4 | -1.5 | . | . | .

High-throughput results (PubChem)
